# Active and inactive are the calls of the source. No cut-off for these calls is given here.
# Key:
# [1] = Antiproliferative activity against human PC3 cells assessed as cellular DNA content after 72 hrs by CyQUANT NF fluorescence assay relative to control; type: functional, PC-3
# In short: (§1)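 Cells seeded at 750 (HT-29), 250 (PC-3) or 900 (T84, MCF7) cells/well, treated next day with concentration series for 72 h (HT-29, PC-3) or 96 h (T84, MCF7). Relative cell number from cellular DNA content by fluorescent DNA-binding dye. Variable-slope fit; efficiency = maximal inhibition (100% − Bottom) vs untreated; IC50 relative to the compound's own maximal efficiency.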
# HT-29 [2] = assay: Antiproliferative activity against human HT-29 cells assessed as cellular DNA content at 20 uM after 48 hrs by CyQUANT NF fluorescence assay in presence of glutathione; type: functional, cell-based
# In short: (§2)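 HT-29 given concentration series of test compound with or without antioxidant (NAC 1 mM, GSH 2.5 mM, D3T 25 μM, α-tocopherol 50 μM, ascorbic acid 500 μM) for 48 h. Relative cell number from DNA-binding fluorescent dye; means ± SD, n = 4.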
# HT-29 [3] = assay: Induction of cell cycle arrest in human HT-29 cells assessed as accumulation at S phase at 10 uM by flow cytometry (reference value: 11%); type: functional
# T84 = assay: Antiproliferative activity against human T84 cells assessed as cellular DNA content after 96 hrs by CyQUANT NF fluorescence assay relative to control; type: functional; in short: as §1
# HT-29 [4] = assay: Induction of ROS generation in human HT-29 cells at 30 uM by CM-H2DCFDA staining-based fluorescence assay in presence of ascorbic acid; type: functional, cell-based
# In short: (§3)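 HT-29 (15 000 cells/well) loaded with 50 μM CM-H2DCFDA in PBS for 30 min at 37 °C, washed, then 60 min in phenol red-free DMEM/F-12. 30 μM compound added alone or with NAC 1 mM, GSH 2.5 mM, D3T 25 μM, α-tocopherol 50 μM or ascorbic acid 500 μM. Fluorescence 485/530 nm read kinetically at 37 °C for 22 h; area under curve; means ± SEM, n = 7.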
# HT-29 [5] = assay: Induction of ROS generation in human HT-29 cells at 30 uM by CM-H2DCFDA staining-based fluorescence assay in presence of alpha-tocopherol; type: functional, cell-based; in short: as §3
# HT-29 [6] = assay: Downregulation of CDK6 expression in human HT-29 cells at 10 uM after 48 hrs by immunoblotting method; type: functional, cell-based
# In short: (§4)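 HT-29 exposed to 10 μM for 48 h; whole-cell lysates immunoblotted for the indicated proteins (total and cleaved PARP for the apoptosis line).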
# HT-29 [7] = assay: Induction of apoptosis in human HT-29 cells assessed as phosphatidylserine externalization at 20 uM after 48 hrs by annexin V-FLUOS/propidium iodide staining-based flow cytometry (reference value: 8%); type: functional
# HT-29 [8] = assay: Induction of apoptosis in human HT-29 cells assessed as mitochondrial membrane depolarization after 5 mins by JC-1 dye-based fluorescence assay; type: functional, cell-based; conditions: HT-29, 5 min
# In short: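 HT-29 (40 000 cells/well) treated with concentration series for 5 min at 37 °C, then JC-1 added for a further 10 min and washed. Red (560/590 nm) to green (485/520 nm) fluorescence ratio taken as ΔΨm; variable-slope fit for IC50; means ± SD, n = 4.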
# [9] = molecular target: T1, Peroxisome proliferator-activated receptor alpha (Homo sapiens, UniProt Q07869); assay: Competitive binding affinity to PPARalpha (unknown origin) by TR-FRET assay
# T1 sequence (Q07869 whole entry): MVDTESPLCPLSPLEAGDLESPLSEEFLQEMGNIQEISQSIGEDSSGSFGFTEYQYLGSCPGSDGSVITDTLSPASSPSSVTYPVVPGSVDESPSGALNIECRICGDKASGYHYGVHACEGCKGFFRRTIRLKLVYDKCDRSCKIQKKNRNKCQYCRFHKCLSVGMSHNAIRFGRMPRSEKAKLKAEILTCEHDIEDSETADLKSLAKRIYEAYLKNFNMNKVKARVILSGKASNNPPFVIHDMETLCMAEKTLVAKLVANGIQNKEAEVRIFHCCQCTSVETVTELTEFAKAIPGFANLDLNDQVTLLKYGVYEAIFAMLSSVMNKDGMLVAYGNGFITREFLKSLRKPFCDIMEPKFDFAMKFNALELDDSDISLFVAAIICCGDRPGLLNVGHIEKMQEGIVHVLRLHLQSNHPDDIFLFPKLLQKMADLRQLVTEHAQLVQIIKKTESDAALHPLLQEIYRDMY
# HT-29 [10] = assay: Antiproliferative activity against human HT-29 cells assessed as cellular DNA content at 20 uM after 48 hrs by CyQUANT NF fluorescence assay in presence of PPAR siRNA; type: functional, cell-based
# In short: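 HT-29 reverse-transfected with equimolar siRNA pool against PPARα, β/δ, γ (10 nM each) or 30 nM nonspecific siRNA, seeded 850 cells/well. After 48 h, 20 μM compound added for a further 48 h. Relative cell number from DNA content; means ± SD, n = 8.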
# HT-29 [11] = assay: Downregulation of CDK2 expression in human HT-29 cells at 10 uM after 48 hrs by immunoblotting method; type: functional, cell-based; in short: as §4
# HT-29 [12] = assay: Induction of ROS generation in human HT-29 cells at 30 uM by CM-H2DCFDA staining-based fluorescence assay; type: functional, cell-based; in short: as §3
# [13] = molecular target: T2, Peroxisome proliferator-activated receptor delta (Homo sapiens, UniProt Q03181); assay: Competitive binding affinity to PPARbeta/delta (unknown origin) by TR-FRET assay
# T2 sequence (Q03181 whole entry): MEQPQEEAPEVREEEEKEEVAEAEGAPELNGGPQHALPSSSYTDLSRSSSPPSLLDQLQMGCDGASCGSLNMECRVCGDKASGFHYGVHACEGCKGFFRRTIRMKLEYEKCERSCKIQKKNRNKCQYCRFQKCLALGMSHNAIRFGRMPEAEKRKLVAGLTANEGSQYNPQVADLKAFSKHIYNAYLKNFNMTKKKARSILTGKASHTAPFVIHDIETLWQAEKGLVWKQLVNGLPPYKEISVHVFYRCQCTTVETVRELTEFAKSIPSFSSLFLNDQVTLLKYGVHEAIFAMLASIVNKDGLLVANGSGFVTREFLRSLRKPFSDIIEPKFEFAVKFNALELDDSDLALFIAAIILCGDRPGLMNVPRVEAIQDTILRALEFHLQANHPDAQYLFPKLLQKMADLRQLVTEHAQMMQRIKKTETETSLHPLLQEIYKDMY
# HT-29 [14] = assay: Downregulation of cyclin D3 expression in human HT-29 cells at 10 uM after 48 hrs by immunoblotting method; type: functional, cell-based; in short: as §4
# HT-29 [15] = assay: Induction of apoptosis in human HT-29 cells assessed as cleaved PARP level at 10 uM after 48 hrs; type: functional, cell-based; in short: as §4
# HT-29 [16] = assay: Induction of ROS generation in human HT-29 cells at 30 uM by CM-H2DCFDA staining-based fluorescence assay in presence of glutathione; type: functional, cell-based; in short: as §3
# HT-29 [17] = assay: Antiproliferative activity against human HT-29 cells assessed as cellular DNA content at 20 uM after 48 hrs by CyQUANT NF fluorescence assay in presence of 3H-1,2-dithiole-3-thione; type: functional, cell-based; in short: as §2
smiles,measurement,setting,value
COc1c(CC=C(C)C)c(O)c(C(=O)O)c(CCc2ccccc2)c1CC=C(C)C,Efficacy,[1],95%
same,Activity,HT-29 [2],Active
same,Activity,HT-29 [3],2%
same,Efficacy,T84,99%
same,Activity,HT-29 [4],inactive
same,Activity,HT-29 [5],inactive
same,Activity,HT-29 [6],Active
same,Activity,HT-29 [7],44%
same,IC50,HT-29 [8],0.6 µM
same,Ki,[9],9.1 µM
same,Activity,HT-29 [10],Active
same,Activity,HT-29 [11],Active
same,Activity,HT-29 [12],Active
same,Ki,[13],5.2 µM
same,Activity,HT-29 [14],Active
same,Activity,HT-29 [15],Active
same,Activity,HT-29 [16],inactive
same,Activity,HT-29 [17],Active
